Converted amounts (≈) assume the structure as drawn.
Experiments:
[1] = Cytotoxicity against mouse RAW cells assessed as reduction in cell viability at =>3 uM measured after 48 hrs by MTT assay; assay type: toxicity; details: read-out: INH
[2] = tested on: Mycobacterium tuberculosis; assay: Antimycobacterial activity against Mycobacterium tuberculosis by broth microdilution assay; assay type: functional
[3] = Selectivity index, ratio of IC50 for human HepG2 cells to MIC for Mycobacterium tuberculosis H37Rv; assay type: toxicity, cell-based; details: read-out: Ratio IC50
[4] = Cytotoxicity against human A549 cells measured after 48 hrs by MTT assay; assay type: toxicity, cell-based
In short: (§1)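 Cells from ATCC grown in DMEM with 10% FBS at 37 °C in 5% CO2, harvested by trypsinization and seeded at 7500 cells per well. After 18 h, compound added at final 0.1, 1, 10 and 100 µM in triplicate. Plates incubated 48 h, then MTT for 60 min at 37 °C. Formazan dissolved in DMSO and read at 560 nm. Percent growth taken relative to control wells, with dose-response curves. Repeated three times, mean ± SD.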

[5] = Selectivity index, ratio of IC50 for human A549 cells to MIC for Mycobacterium tuberculosis H37Rv; assay type: toxicity, cell-based; details: read-out: Ratio IC50
[6] = Cytotoxicity against human THP1 cells assessed as reduction in cell viability at =>3 uM measured after 48 hrs by MTT assay; assay type: toxicity, cell-based, THP-1; details: read-out: INH
[7] = Metabolic stability in human plasma at 50 uM measured after 60 mins by LC-MS/MS analysis; assay type: ADME, cell-free; details: read-out: Stability
In short: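 Working solution at 50 µM in acetonitrile:water (1:1), from a 10 mM DMSO stock. 2 µL added to 98 µL of plasma and incubated 60 min at 37 °C. Quenched with methanol containing internal standard, centrifuged, and supernatant analysed by LC-MS/MS.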

[8] = Cytotoxicity against human HepG2 cells measured after 48 hrs by MTT assay; assay type: toxicity, cell-based; in short: as §1
[9] = Protein binding human plasma at 150 uM measured after 30 mins by equilibrium dialysis method; assay type: ADME, cell-free; details: read-out: PPB (converted)
In short: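 Plasma spiked with 5 µL of 150 µM compound per 745 µL. Sampled at 0 h, then incubated 30 min at 37 °C. Rapid equilibrium dialysis of plasma against KH2PO4 buffer pH 7.4 for 4 h at 37 °C with shaking. Both chambers matrix-matched and precipitated with methanol containing tolbutamide internal standard. Analysed by LC-MS/MS.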

[10] = tested on: Mycobacterium tuberculosis; assay: Antitubercular activity against Mycobacterium tuberculosis H37Rv assessed as growth inhibition by Alamar-Blue assay; assay type: functional
[11] = Metabolic stability in mouse liver microsomes at 1 or 50 uM measured after 30 to 60 mins in presence of cofactor by LC-MS/MS analysis; assay type: ADME
In short: (§2)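 Stock 10 mM in DMSO, diluted to a 50 µM working solution in acetonitrile:water (1:1). 2 µL of this added to 98 µL of buffer, microsomes and cofactor. Incubated at 37 °C for 15, 30, 45 and 60 min. Stopped with methanol containing internal standard, vortexed and centrifuged. Supernatant analysed by LC-MS/MS.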

[12] = Solubility of the compound at pH 7.4 by HPLC method; assay type: physicochemical; details: buffer
In short: (§3)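 Compound diluted to a 5 mM DMSO working solution from a 10 mM stock. 5 µL added to 495 µL of buffer at the stated pH. Vortexed 5 min and centrifuged. Supernatant quantified by HPLC.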

[13] = Solubility of the compound at pH 1.2 by HPLC method; assay type: physicochemical; details: buffer; in short: as §3
[14] = Solubility of the compound at pH 4.5 by HPLC method; assay type: physicochemical; details: buffer; in short: as §3
[15] = Solubility of the compound at pH 2.2 by HPLC method; assay type: physicochemical; details: buffer; in short: as §3
[16] = Metabolic stability in human liver microsomes at 1 or 50 uM measured after 30 to 60 mins in presence of cofactor by LC-MS/MS analysis; assay type: ADME; in short: as §2
[17] = Solubility of the compound at pH 10.2 by HPLC method; assay type: physicochemical; details: buffer; in short: as §3

| SMILES | selectivity ratio [3] | IC50 at 48 h [4] | selectivity ratio [5] | remaining at 1 h, 50 µM [7] | IC50 at 48 h [8] | fraction unbound at 0.5 h, 150 µM [9] | MIC [10] | other results |
| --- | --- | --- | --- | --- | --- | --- | --- | --- |
| Cc1c(CN2CCN(C)CC2)cc(-c2ccc(Cl)cc2)n1-c1ccc(Cl)cc1 | 44.4 | 91.5 µM | 57.2 | 100% | 71 µM | 0.0077 | 0.7 µg/mL (≈ 1.69 µM) | cytotoxicity at 48 h [1]: 40 to 60%; MIC [2]: 0.7 to 1.5 µg/mL (≈ 1.69 to 3.62 µM); cytotoxicity at 48 h [6]: 40 to 60% |
| C[Si]1(C)CCN(NCc2cc(-c3ccc(Cl)cc3)n(-c3ccc(Cl)cc3)n2)CC1 | 99.8 | 73.2 µM | 84.2 | 100% | 86.8 µM | 0.0069 | 0.39 µg/mL (≈ 0.875 µM) | cytotoxicity at 48 h [1]: 40 to 60%; Stability [11]: 100%; solubility [12]: 39.8 µM (≈ 17.7 µg/mL); cytotoxicity at 48 h [6]: 40 to 60%; solubility [13]: 43.1 µM (≈ 19.2 µg/mL); solubility [14]: 44.3 µM (≈ 19.7 µg/mL); solubility [15]: 43.2 µM (≈ 19.2 µg/mL); Stability [16]: 93.1%; solubility [17]: 38 µM (≈ 16.9 µg/mL) |
| CN(C)CCCNC(=O)c1cc(-c2ccc(Cl)cc2)n(-c2ccc(Cl)cc2)n1 | – | – | – | – | – | – | 25 µg/mL (≈ 59.9 µM) | – |
| Cc1c(CN2CCN(C)CC2)nn(-c2ccc(Cl)cc2Cl)c1-c1ccc(Cl)cc1 | 3.1 | 80.3 µM | 2.9 | – | 85 µM | – | 12.5 µg/mL (≈ 27.8 µM) | – |
| Cc1c(CN2CC[Si](C)(C)CC2)nn(-c2ccc(Cl)cc2Cl)c1-c1ccc(Cl)cc1 | 30.5 | 54.2 µM | 31.9 | 99.2% | 51.9 µM | 0.0005 | 1.17 µg/mL (≈ 2.44 µM) | cytotoxicity at 48 h [1]: 40 to 60%; Stability [11]: 9.2%; solubility [12]: 1.05 µM (≈ 0.503 µg/mL); cytotoxicity at 48 h [6]: 40 to 60%; solubility [13]: 41 µM (≈ 19.6 µg/mL); solubility [14]: 34.2 µM (≈ 16.4 µg/mL); solubility [15]: 40.6 µM (≈ 19.4 µg/mL); Stability [16]: 18.5%; solubility [17]: 10.9 µM (≈ 5.24 µg/mL) |
| Cc1c(C(=O)N2CCNCC2)nn(-c2ccc(Cl)cc2Cl)c1-c1ccc(Cl)cc1 | – | – | – | – | – | – | 25 µg/mL (≈ 55.6 µM) | – |
| C[Si]1(C)CCN(Cc2nn(-c3ccc(Cl)cc3Cl)c(-c3ccc(Cl)cc3)c2CO)CC1 | 2.41 | 61.9 µM | 4.92 | 88.1% | 30.4 µM | 0.0004 | 6.25 µg/mL (≈ 12.6 µM) | Stability [11]: 3.7%; solubility [12]: 5.31 µM (≈ 2.63 µg/mL); solubility [13]: 44 µM (≈ 21.8 µg/mL); solubility [14]: 41.6 µM (≈ 20.6 µg/mL); solubility [15]: 42.5 µM (≈ 21 µg/mL); Stability [16]: 2.1%; solubility [17]: 2.39 µM (≈ 1.18 µg/mL) |
| Cc1c(C(=O)NCCCN(C)C)nn(-c2ccc(Cl)cc2Cl)c1-c1ccc(Cl)cc1 | – | – | – | – | – | – | 25 µg/mL (≈ 53.7 µM) | – |
| Clc1ccc(-c2cc(CN3CCCCC3)nn2-c2ccc(Cl)cc2)cc1 | – | – | – | 91.7% | – | 0.0011 | 1.56 µg/mL (≈ 4.04 µM) | Stability [11]: 26%; solubility [12]: 11.4 µM (≈ 4.4 µg/mL); solubility [13]: 45 µM (≈ 17.4 µg/mL); solubility [14]: 43.6 µM (≈ 16.8 µg/mL); solubility [15]: 44.6 µM (≈ 17.2 µg/mL); Stability [16]: 60.1%; solubility [17]: 1.49 µM (≈ 0.576 µg/mL) |
| O=C1CCN(Cc2cc(-c3ccc(Cl)cc3)n(-c3ccc(Cl)cc3)n2)CC1 | – | – | – | – | – | – | 25 µg/mL (≈ 62.5 µM) | – |
| Cc1c(CNCc2ccccc2)nn(-c2ccc(Cl)cc2Cl)c1-c1ccc(Cl)cc1 | 4.2 | 55.8 µM | 4.1 | – | 57.4 µM | – | 6.25 µg/mL (≈ 13.7 µM) | – |
| O=C(c1cc(-c2ccc(Cl)cc2)n(-c2ccc(Cl)cc2)n1)N1CCNCC1 | – | – | – | – | – | – | 25 µg/mL (≈ 62.3 µM) | – |
| Cc1c(C(=O)NN2CCN(C)CC2)nn(-c2ccc(Cl)cc2Cl)c1-c1ccc(Cl)cc1 | – | – | – | – | – | – | 25 µg/mL (≈ 52.2 µM) | – |
| Cc1c(CN(C)C)nn(-c2ccc(Cl)cc2Cl)c1-c1ccc(Cl)cc1 | 2.3 | 57.2 µM | 3.62 | – | 36.3 µM | – | 6.25 µg/mL (≈ 15.8 µM) | – |
| C[Si]1(C)CCN(Cc2cc(-c3ccc(Cl)cc3)n(-c3ccc(Cl)cc3)n2)CC1 | 306 | 58.9 µM | 841 | 100% | 21.4 µM | 0.0007 | 0.031 µg/mL (≈ 0.072 µM) | cytotoxicity at 48 h [1]: 40 to 60%; Stability [11]: 6.3%; solubility [12]: 3.72 µM (≈ 1.6 µg/mL); cytotoxicity at 48 h [6]: 40 to 60%; solubility [13]: 43 µM (≈ 18.5 µg/mL); solubility [14]: 41.9 µM (≈ 18 µg/mL); solubility [15]: 42.3 µM (≈ 18.2 µg/mL); Stability [16]: 20.3%; solubility [17]: 1.99 µM (≈ 0.857 µg/mL) |
| CN(C)C(=O)c1cc(-c2ccc(Cl)cc2)n(-c2ccc(Cl)cc2)n1 | – | – | – | – | – | – | 25 µg/mL (≈ 69.4 µM) | – |
| CN1CCN(Cc2cc(-c3ccc(Cl)cc3)n(-c3ccc(Cl)cc3)n2)CC1 | – | – | – | – | – | – | 25 µg/mL (≈ 62.3 µM) | – |
| C[Si]1(C)CCN(C(=O)c2cc(-c3ccc(Cl)cc3)n(-c3ccc(Cl)cc3)n2)CC1 | 4.18 | 68.3 µM | 4.85 | 89.7% | 59 µM | 0.0001 | 6.25 µg/mL (≈ 14.1 µM) | Stability [11]: 3.9%; solubility [12]: 0.05 µM (≈ 0.0222 µg/mL); solubility [13]: 0.16 µM (≈ 0.0711 µg/mL); solubility [14]: 0.13 µM (≈ 0.0578 µg/mL); solubility [15]: 0.18 µM (≈ 0.08 µg/mL); Stability [16]: 2.1%; solubility [17]: 1.28 µM (≈ 0.569 µg/mL) |
| Cc1c(CN2CCNCC2)nn(-c2ccc(Cl)cc2Cl)c1-c1ccc(Cl)cc1 | – | – | – | – | – | – | 25 µg/mL (≈ 57.4 µM) | – |
| Cc1c(CN2CCCCC2)nn(-c2ccc(Cl)cc2Cl)c1-c1ccc(Cl)cc1 | > 3.5 | 88.8 µM | 3.1 | – | > 100 µM | – | 12.5 µg/mL (≈ 28.7 µM) | – |
| COc1cccc2c1C(=O)c1c(O)c3c(c(O)c1C2=O)C[C@@](O)(C(=O)CO)C[C@@H]3O[C@H]1C[C@H](N)[C@H](O)[C@H](C)O1 [DOXORUBICIN] | – | 5.32 µM | – | – | 5.34 µM | – | – | – |
| NNC(=O)c1ccncc1 [ISONIAZID] | – | – | – | – | – | – | 0.3 µg/mL (≈ 2.19 µM) | – |
| Cc1c(C(=O)NN2CCCCC2)nn(-c2ccc(Cl)cc2Cl)c1-c1ccc(Cl)cc1 [RIMONABANT] | – | – | – | – | – | – | 25 µg/mL (≈ 53.9 µM) | – |
